Measured values of several laboratories.
Compare with care: the assays were run in different laboratories.
Medium: plasma

C=CC(=O)N1CC2CC(n3nc(-c4ccc(C(=O)Nc5ccccn5)cc4)c4c(N)ncnc43)CC2C1 (stereo not drawn)
bioavailability (male BALB/c mouse; oral, 3 mg/kg): 47%

CCc1ccc(Cc2cc([C@@H]3O[C@H](CO)[C@@H](O)[C@H](O)[C@H]3O)cc3c2CCC3)cc1
bioavailability (male C57BL/6 mouse; oral, 3 mg/kg): > 100%

CCc1cc(C(=O)NC)c2nccc(N3CCc4c(cc(Cn5ccnc5)cc4-c4cn(C)nc4C(F)(F)F)C3=O)c2c1
bioavailability (male CD-1 mouse; oral, 50 mg/kg): 175%

Cc1nc2ccccc2n1Cc1ccc(C(=O)NO)cc1F
bioavailability (male CD-1 mouse; oral, 30 mg/kg): ~21%

CCN1CC(=O)NC(CC(C)C)C(=O)N(C)C(C)C(=O)NC(CC(C)C)C(=O)N2CCCC2C(=O)N(CC2CCOCC2)CC(=O)NC(CC(C)C)C(=O)N(C)C(C)C(=O)NC(C)C(=O)N2CCCC2C1=O (stereo not drawn)
bioavailability (mouse; oral, 200 mg/kg): 50%

Oc1ccc(-c2nc(-c3ccc(Oc4ccc(C(F)(F)F)cc4)cc3)no2)cc1
bioavailability (female CD-1 mouse; oral, 50 mg/kg): 100%

CNC(=O)c1cc(OC)cc2c(N3CCc4c(cc(Cn5ccnc5)cc4-c4cn(C)nc4C(F)(F)F)C3=O)ccnc12
bioavailability (male CD-1 mouse; oral, 50 mg/kg): 263%

CCCCCCCC(=O)N[C@H](CN1CCCC1)[C@H](O)c1ccc2c(c1)OCCO2
bioavailability (CD-1 mouse; oral, 10 mg/kg): < 1%

COc1nc(-c2cc(C)c(N[C@@H](C)c3c(F)cc(F)cc3F)nn2)ccc1-n1cnc(C)c1
bioavailability (male CD-1 mouse; oral, 5 mg/kg, single dose): 63.7%

CSc1cc(Oc2ccnc3[nH]c(=O)cnc23)ccc1NC(=O)Nc1cc(C(C)(C)C)nn1-c1ccccc1
bioavailability (BALB/c mouse; oral, 10 mg/kg): 58%

CC(C)(Nc1nc(-c2ccccn2)nc2ccccc12)c1ccccn1
bioavailability (female BALB/c mouse; oral, 50 mg/kg): 102%

N[C@@H](CSSC[C@H](N)C(=O)O)C(=O)O
bioavailability (Kunming mouse; oral, 50 mg/kg): 15.1%

CC[C@H](C)[C@@H]1NC(=O)[C@@](C)(NC(=O)[C@H](CCCNC(=N)N)NC(=O)[C@H](CC(C)C)NC(=O)[C@@H](NC(=O)[C@H](CCC(N)=O)NC(=O)[C@H](CC(C)C)NC(C)=O)[C@@H](C)O)CCCC=CCCC[C@@](C)(C(=O)N[C@@H](CC(C)C)C(=O)N[C@@H](Cc2ccc3ccccc3c2)C(N)=O)NC(=O)[C@H](CCCNC(=N)N)NC(=O)[C@H](CCC(N)=O)NC1=O
bioavailability (male BALB/c mouse; intramuscular, 5 mg/kg): 20.6%

Nc1ncc(-c2ccncc2)nc1Nc1ccc2[nH]ccc2c1
bioavailability (male C57BL/6 mouse; oral, 30 mg/kg): 89%

N#C[C@@]1(c2ccc3c(N)ncnn23)O[C@H](CO)[C@@H](O)[C@H]1O
bioavailability (male CD-1 mouse; oral, 10 mg/kg): 57%

CCc1cc(OC)c2nccc(N3CCc4c(cc(Cn5ccnc5)cc4-c4cn(C)nc4C(F)(F)F)C3=O)c2c1
bioavailability (male CD-1 mouse; oral, 150 mg/kg): 135%

c1ccc2[nH]c(CNc3nc(N4CCOCC4)nc4c3ncn4-c3ccsc3)nc2c1
bioavailability (mouse; intravenous, 1 mg/kg): 0%

Cc1c(C(=O)Nc2ccccc2)sc(N)c1C(N)=O
bioavailability (male CD-1 mouse; oral, 10 mg/kg): 34%
